Test results taken from ChEMBL document CHEMBL1145892, “2-Substitution of adenine nucleotide analogues containing a bicyclo[3.1.0]hexane ring system locked in a northern conformation: enhanced potency as P2Y1 receptor antagonists” (J Med Chem, 2003).

Tests used:
[1] = molecular target: T1, P2Y purinoceptor 1 (Homo sapiens, UniProt P47900); assay: Antagonistic activity against P2Y purinoceptor 1; type: functional
Method in brief: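 Human P2Y1 stably expressed in 1321N1 astrocytoma cells, labeled 18–24 h at 37 °C with 1.0 µCi [3H]myo-inositol in inositol-free DMEM. Inositol phosphate accumulation was stimulated by 30 nM 2MeSADP over 10 min at 37 °C with 10 mM LiCl. Total [3H]inositol phosphates were measured by anion exchange. IC50 came from a four-parameter logistic fit; ≥3 experiments, duplicate or triplicate.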

[2] = molecular target: T1, P2Y purinoceptor 1; assay: Inhibition of [3H]5 binding to P2Y purinoceptor 1 expressed in Sf9 cells
Method in brief: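 Membranes were from Sf9 cells expressing human P2Y1 via recombinant baculovirus. They were incubated 30 min at 4 °C with [3H]5 (~20 nM or 10 nM as stated) across a wide analogue concentration range. Samples were filtered over glass-fiber with ice-cold 10 mM Tris pH 7.5/145 mM NaCl and counted by scintillation. Assays were triplicate, three experiments. Ki = IC50/(1+[L]/Kd), Kd 8 nM.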

T1 sequence (P47900 whole entry): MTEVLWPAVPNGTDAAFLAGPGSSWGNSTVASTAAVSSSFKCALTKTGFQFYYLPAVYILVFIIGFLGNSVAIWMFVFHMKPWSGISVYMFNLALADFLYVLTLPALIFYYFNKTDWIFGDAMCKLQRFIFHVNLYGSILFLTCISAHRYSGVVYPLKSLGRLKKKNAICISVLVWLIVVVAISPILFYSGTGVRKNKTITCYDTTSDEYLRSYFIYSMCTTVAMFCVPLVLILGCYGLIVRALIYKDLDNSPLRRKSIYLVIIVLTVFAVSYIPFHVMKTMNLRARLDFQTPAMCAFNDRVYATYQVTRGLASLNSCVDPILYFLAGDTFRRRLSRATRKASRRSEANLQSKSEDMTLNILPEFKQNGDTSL

SMILES	IC50 [1] [nM]	Ki [2] [nM]
CNc1nc(Br)nc2c1ncn2C1CC(OP(=O)(O)O)[C@]2(COP(=O)(O)O)C[C@H]12 (stereo partly specified)	37	5.1
CNc1ncnc2c1ncn2[C@H]1C[C@H](OP(=O)(O)O)[C@]2(COP(=O)(O)O)C[C@H]12	157	17.6
CNc1nc(SC)nc2c1ncn2[C@H]1C[C@H](OP(=O)(O)O)[C@]2(COP(=O)(O)O)C[C@H]12	221	91
CCCC/C=C/c1nc(NC)c2ncn([C@H]3C[C@H](OP(=O)(O)O)[C@]4(COP(=O)(O)O)C[C@H]34)c2n1	1870	330
CNc1nc(C)nc2c1ncn2[C@H]1C[C@H](OP(=O)(O)O)[C@]2(COP(=O)(O)O)C[C@H]12	49	3.6
Nc1nc(I)nc2c1ncn2C1CC(OP(=O)(O)O)[C@]2(COP(=O)(O)O)C[C@H]12 (stereo partly specified)	87	12.6
CNc1nc([Se]C)nc2c1ncn2C1CC(OP(=O)(O)O)[C@]2(COP(=O)(O)O)C[C@H]12 (stereo partly specified)	377	35
CNc1nc(I)nc2c1ncn2[C@H]1C[C@H](OP(=O)(O)O)[C@]2(COP(=O)(O)O)C[C@H]12	8.4	0.78

Further molecules by falling IC50 [1], results first:

IC50 [1] [nM]	Ki [2] [nM]	SMILES
2400	430	CCCC/C=C\c1nc(NC)c2ncn([C@H]3C[C@H](OP(=O)(O)O)[C@]4(COP(=O)(O)O)C[C@H]34)c2n1
452	80	CCCCCCc1nc(NC)c2ncn([C@H]3C[C@H](OP(=O)(O)O)[C@]4(COP(=O)(O)O)C[C@H]34)c2n1
367	863	CSc1nc(N)c2ncn([C@H]3C[C@H](OP(=O)(O)O)[C@]4(COP(=O)(O)O)C[C@H]34)c2n1
356	45	CNc1nc(F)nc2c1ncn2[C@H]1C[C@H](OP(=O)(O)O)[C@]2(COP(=O)(O)O)C[C@H]12
52	2.5	CNc1nc(Cl)nc2c1ncn2[C@H]1C[C@H](OP(=O)(O)O)[C@]2(COP(=O)(O)O)C[C@H]12
